Published values gathered from unrelated publications.
Target: BDNF/NT-3 growth factors receptor (NTRK2, Homo sapiens, UniProt Q16620)

Structure (SMILES) | assay | conditions | quantity | value
O=C(Nc1ccc(C(F)(F)F)cc1)Nc1cccc(C(=O)Nc2ccc3[nH]nc(-c4ccccc4)c3c2)c1 | enzyme activity, inhibitor, FRET | 1 µM | inhibition | 14.7%
CCN(CC)CCNC(=O)c1c(C)[nH]c(/C=C2\C(=O)Nc3ccc(F)cc32)c1C | cell-free assay | 10 µM | inhibition | 100%
CCC(=O)N[C@@H]1CC[C@H](C(=O)N(C)c2ccc(-c3nc4ccccc4o3)cc2)C1 | cell-free assay, competition with immobilised ligand | 1 µM | remaining binding | 100%
O=C(Cc1ccc(C(F)(F)F)cc1)Nc1cccc(C(=O)Nc2ccc3[nH]ncc3c2)c1 | enzyme activity, inhibitor, FRET | 1 µM | inhibition | 16.8%
CCCOc1ccc(OC)c(F)c1C(=O)c1ccc(C(=O)N[C@@H]2CNC[C@H]2NC(=O)c2ccc3[nH]ncc3c2)cc1 | enzyme activity, inhibitor | 10 µM | remaining activity | 71%
Cc1cc(-n2nc(Cc3cc(F)cc(C(F)(F)F)c3)nc2C)ccc1C(N)=O | cell-free assay, competition with immobilised ligand | 1 µM | remaining binding | 98%
O=C(Nc1ccc2[nH]ncc2c1)c1cccc(NC(=S)Nc2ccc(F)cc2F)c1 | enzyme activity, inhibitor, FRET | 1 µM | inhibition | 9.64%
c1ccc(N2CCN(Cc3nc4ccccc4[nH]3)CC2)nc1 | cell-free assay, competition with immobilised ligand | 1 µM | remaining binding | 100%
O=C(Nc1cnn2ccc(N3CCC[C@@H]3c3cc(F)ccc3F)nc12)N1CC[C@H](O)C1 | enzyme activity, inhibitor, FRET | 1 µM | inhibition | 100%
O=C(Nc1cnn(-c2csc(C(=O)NC3COC3)c2)c1)Nc1ccccc1Cl | enzyme activity, inhibitor | 5 µM | remaining activity | 84.2%
O=C(Nc1cccc(F)c1)Nc1cccc(C(=O)Nc2ccc3[nH]ncc3c2)c1 | enzyme activity, inhibitor, FRET | 1 µM | inhibition | 19.3%
CC(C)(C)c1nc(-c2cccc(NS(=O)(=O)c3c(F)cccc3F)c2F)c(-c2ccnc(N)n2)s1 | enzyme activity, inhibitor, radiometric | 1 µM | remaining activity | 100%
O=C(Nc1cnn(-c2csc(C(=O)NC3COC3)c2)c1)Nc1c(F)cccc1Cl | enzyme activity, inhibitor | 5 µM | remaining activity | 91.5%
CN1CCN(CC(=O)Nc2cccc(C(=O)Nc3ccc4[nH]ncc4c3)c2)CC1 | enzyme activity, inhibitor, FRET | 1 µM | inhibition | 13.3%
O=C1NC(=O)c2cc(Nc3ccc(F)cc3)c(Nc3ccc(F)cc3)cc21 | cell-free assay | 0.5 µM | remaining signal | 91.9%
Cc1cc(NC(=O)c2cccc3cc(-c4cccc5[nH]nc(N)c45)ccc23)ccc1F | enzyme activity, inhibitor | 0.1 µM | activity vs control | 107%
CCCOc1ccc([C@@H]2[C@@H](C(=O)O)[C@H](c3ccc4c(c3)OCO4)CN2CC(=O)Nc2c(CC)cccc2CC)cc1 | cell-free assay, competition with immobilised ligand | 1 µM | remaining binding | 100%
COc1cc(Cl)c(C(=O)N[C@@H](CN[C@H]2CC[C@@H](N)CC2)Cc2ccc(C#N)cc2)cc1-c1ccc(CN[C@H](C)c2ccc(C)cc2)o1 | enzyme activity, inhibitor | 1 µM | remaining activity | 64%
Cc1ccc(Nc2nccc(N(C)c3ccc4c(C)n(C)nc4c3)n2)cc1S(N)(=O)=O | cell-free assay | 0.5 µM | remaining signal | 91.5%
C[C@@H]1CN(c2cc(-c3n[nH]c4ccc(OC5(C)CC5)cc34)ncn2)C[C@H](C)O1 | cell-free assay, competition with immobilised ligand | 0.1 µM | remaining binding | 67%
Cc1ccc(NC(=O)c2ccc(CN3CCN(C)CC3)cc2)cc1Nc1nc(-c2cccnc2)cs1 | cell-free assay | 0.5 µM | remaining signal | 101%
O=C(Nc1ccc(I)cc1)Nc1cccc(C(=O)Nc2ccc3[nH]ncc3c2)c1 | enzyme activity, inhibitor, FRET | 1 µM | inhibition | 15.9%
Nc1ncnc2occ(-c3ccc(NC(=O)Nc4cc(C(F)(F)F)ccc4F)cc3)c12 | cell-free assay | 20 µM | remaining signal | 1.4%
Cc1cc(C)c(-n2ccn3nc(-c4cccnc4)cc23)cc1NC(=O)c1cc(C#N)cc(S(F)(F)(F)(F)F)c1 | cell-free assay, competition with immobilised ligand | 0.1 µM | remaining binding | 54.8%
Cc1ccc(C(=O)Nc2ccc(CN3CCN(C)CC3)c(C(F)(F)F)c2)cc1C#Cc1cnc2cccnn12 | cell-free assay | 23.5 nM | remaining signal | 2.3%
Cc1c(NC(=O)c2cc(C(N)=O)nc3cc(F)ccc23)c(C(F)(F)F)nn1Cc1ccc(C(C)(C)C)cc1 | cell-free assay, competition with immobilised ligand | 1 µM | remaining binding | 100%
CC(C)(O)[C@H]1CC[C@H](Nc2ccc3ncc(-c4cccc(C(F)(F)F)c4)n3n2)CC1 | enzyme activity, inhibitor | 1 µM | remaining activity | 7.07%
O=C(Nc1ccccc1)Nc1cccc(C(=O)Nc2ccc3[nH]ncc3c2)c1 | enzyme activity, inhibitor, FRET | 1 µM | inhibition | 12.3%
CN(c1ccnc(CNc2nc(Nc3ccc4c(c3)CC(=O)N4)ncc2C(F)(F)F)n1)S(C)(=O)=O | cell-free assay, competition with immobilised ligand | 1 µM | remaining binding | 21%
